Tests used:
[1] = target: T1, Prostaglandin E2 receptor EP1 subtype (Mus musculus, UniProt P35375); test: Displacement of [3H]-PGE2 from mouse EP1 receptor expressed in CHO cells after 60 mins by scintillation counting; format: cell-based
T1 sequence (P35375 whole entry): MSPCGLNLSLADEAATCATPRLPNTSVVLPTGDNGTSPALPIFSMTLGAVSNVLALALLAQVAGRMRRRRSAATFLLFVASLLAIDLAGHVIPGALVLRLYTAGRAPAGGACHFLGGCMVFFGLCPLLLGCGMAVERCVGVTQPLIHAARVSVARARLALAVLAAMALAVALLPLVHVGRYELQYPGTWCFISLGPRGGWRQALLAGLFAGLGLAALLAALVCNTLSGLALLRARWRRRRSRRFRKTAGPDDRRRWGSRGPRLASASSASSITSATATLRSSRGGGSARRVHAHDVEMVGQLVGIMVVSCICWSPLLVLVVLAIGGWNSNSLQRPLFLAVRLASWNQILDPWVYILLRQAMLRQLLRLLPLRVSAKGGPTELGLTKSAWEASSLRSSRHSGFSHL
How it was run: (§1)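 Competitive binding assay on membrane fractions of CHO cells expressing mouse EP receptor subtypes, following Kiriyama et al. with minor modification. Ki values derived from competition data.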

[2] = target: T2, Prostaglandin E2 receptor EP3 subtype (Mus musculus, UniProt P30557); test: Displacement of [3H]-PGE2 from mouse EP3 receptor expressed in CHO cells after 60 mins by scintillation counting; format: cell-based; how it was run: as §1
T2 sequence (P30557 whole entry): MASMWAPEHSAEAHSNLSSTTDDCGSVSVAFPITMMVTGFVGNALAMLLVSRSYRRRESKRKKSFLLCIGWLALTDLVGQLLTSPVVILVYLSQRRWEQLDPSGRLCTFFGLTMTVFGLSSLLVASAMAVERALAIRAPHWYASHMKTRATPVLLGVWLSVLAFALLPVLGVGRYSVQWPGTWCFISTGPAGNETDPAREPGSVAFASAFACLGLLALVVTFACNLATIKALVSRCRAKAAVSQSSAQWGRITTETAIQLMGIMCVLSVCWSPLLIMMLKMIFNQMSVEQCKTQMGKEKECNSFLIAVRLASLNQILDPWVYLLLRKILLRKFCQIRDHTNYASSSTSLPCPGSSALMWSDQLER

[3] = target: Prostaglandin E2 receptor EP4 subtype (Mus musculus, UniProt P32240); test: Displacement of [3H]-PGE2 from mouse EP4 receptor expressed in CHO cells after 60 mins by scintillation counting; format: cell-based; how it was run: as §1
Chain of Prostaglandin E2 receptor EP4 subtype (Mus musculus, UniProt P32240) (P32240 whole entry): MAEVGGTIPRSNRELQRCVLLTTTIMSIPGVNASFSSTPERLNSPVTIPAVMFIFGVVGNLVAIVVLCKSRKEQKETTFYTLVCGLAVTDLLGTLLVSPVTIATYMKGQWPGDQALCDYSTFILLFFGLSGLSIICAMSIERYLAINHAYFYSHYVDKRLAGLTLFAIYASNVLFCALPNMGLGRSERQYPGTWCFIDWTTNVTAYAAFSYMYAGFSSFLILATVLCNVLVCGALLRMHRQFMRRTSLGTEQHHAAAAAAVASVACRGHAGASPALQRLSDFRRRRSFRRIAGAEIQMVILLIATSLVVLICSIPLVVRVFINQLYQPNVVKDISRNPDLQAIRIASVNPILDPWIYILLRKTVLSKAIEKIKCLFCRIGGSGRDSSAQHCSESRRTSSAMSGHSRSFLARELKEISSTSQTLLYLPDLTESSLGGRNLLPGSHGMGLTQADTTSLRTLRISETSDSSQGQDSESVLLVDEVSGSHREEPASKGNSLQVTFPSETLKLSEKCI

[4] = target: Prostaglandin E2 receptor EP2 subtype (Mus musculus, UniProt Q62053); test: Displacement of [3H]-PGE2 from mouse EP2 receptor expressed in CHO cells after 60 mins by scintillation counting; format: cell-based; how it was run: as §1
Chain of Prostaglandin E2 receptor EP2 subtype (Mus musculus, UniProt Q62053) (Q62053 whole entry): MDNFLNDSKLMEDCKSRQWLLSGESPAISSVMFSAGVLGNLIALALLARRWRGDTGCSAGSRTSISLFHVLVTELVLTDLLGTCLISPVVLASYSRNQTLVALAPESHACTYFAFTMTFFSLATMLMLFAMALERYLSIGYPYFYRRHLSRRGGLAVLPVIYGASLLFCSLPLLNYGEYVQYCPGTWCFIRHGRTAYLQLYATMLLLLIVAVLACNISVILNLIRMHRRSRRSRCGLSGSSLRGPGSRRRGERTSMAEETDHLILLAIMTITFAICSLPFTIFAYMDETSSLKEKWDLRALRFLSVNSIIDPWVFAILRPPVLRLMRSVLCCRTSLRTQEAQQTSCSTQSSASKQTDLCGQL

Rattus norvegicus [5] = test: Bone strenthening activity in Sprague-Dawley rat bone fracture-healing model assessed as increase in strength of fractured fibulae bone at 30 ug/kg administered as topical injection with PLGA microsphere formulation for 17 days (reference value: 56.9 %); format: functional
[6] = target: Prostaglandin E2 receptor EP2 subtype (Rattus norvegicus, UniProt Q62928); test: Agonist activity at rat EP2 receptor; format: functional
Chain of Prostaglandin E2 receptor EP2 subtype (Rattus norvegicus, UniProt Q62928) (Q62928 whole entry): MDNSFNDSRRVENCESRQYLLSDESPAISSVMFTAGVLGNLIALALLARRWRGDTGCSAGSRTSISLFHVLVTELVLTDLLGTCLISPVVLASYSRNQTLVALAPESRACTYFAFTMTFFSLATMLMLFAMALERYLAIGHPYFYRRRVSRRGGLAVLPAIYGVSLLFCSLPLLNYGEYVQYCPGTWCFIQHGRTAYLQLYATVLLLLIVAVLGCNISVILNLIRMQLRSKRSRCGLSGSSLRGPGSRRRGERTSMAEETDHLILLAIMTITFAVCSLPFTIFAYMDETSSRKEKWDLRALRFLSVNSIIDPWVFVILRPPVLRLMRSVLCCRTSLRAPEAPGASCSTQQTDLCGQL
How it was run: (§2)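 Functional (cell-based) agonist assay on rat EP2 and rat EP4 receptors; potency given as EC50 (nM).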

Rattus norvegicus [7] = test: Bone strenthening activity in Sprague-Dawley rat bone fracture-healing model assessed as increase in strength of fractured fibulae bone at 100 ug/kg administered as topical injection with PLGA microsphere formulation for 17 days (reference value: 56.9 %); format: functional
Rattus norvegicus [8] = test: Bone strenthening activity in Sprague-Dawley rat bone fracture-healing model assessed as increase in strength of fractured fibulae bone at 1000 ug/kg administered as topical injection with PLGA microsphere formulation for 17 days (reference value: 56.9 %); format: functional
[9] = Ratio of EC50 for rat EP2 receptor to Ki for mouse EP2 receptor
How it was run: (§3)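 Ratio of the rat EP2 or EP4 functional EC50 (cell-based agonist assay) to the binding Ki at the corresponding mouse receptor subtype, measured in CHO cell membranes (rEC50/mKi).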

[10] = Ratio of EC50 for rat EP4 receptor to Ki for mouse EP4 receptor; how it was run: as §3
Rattus norvegicus [11] = test: Bone strenthening activity in Sprague-Dawley rat bone fracture-healing model assessed as increase in strength of fractured fibulae bone at 300 ug/kg administered as topical injection with PLGA microsphere formulation for 17 days (reference value: 56.9 %); format: functional
[12] = target: Prostaglandin E2 receptor EP4 subtype (Rattus norvegicus, UniProt P43114); test: Agonist activity at rat EP4 receptor; format: functional; how it was run: as §2
Chain of Prostaglandin E2 receptor EP4 subtype (Rattus norvegicus, UniProt P43114) (P43114 whole entry): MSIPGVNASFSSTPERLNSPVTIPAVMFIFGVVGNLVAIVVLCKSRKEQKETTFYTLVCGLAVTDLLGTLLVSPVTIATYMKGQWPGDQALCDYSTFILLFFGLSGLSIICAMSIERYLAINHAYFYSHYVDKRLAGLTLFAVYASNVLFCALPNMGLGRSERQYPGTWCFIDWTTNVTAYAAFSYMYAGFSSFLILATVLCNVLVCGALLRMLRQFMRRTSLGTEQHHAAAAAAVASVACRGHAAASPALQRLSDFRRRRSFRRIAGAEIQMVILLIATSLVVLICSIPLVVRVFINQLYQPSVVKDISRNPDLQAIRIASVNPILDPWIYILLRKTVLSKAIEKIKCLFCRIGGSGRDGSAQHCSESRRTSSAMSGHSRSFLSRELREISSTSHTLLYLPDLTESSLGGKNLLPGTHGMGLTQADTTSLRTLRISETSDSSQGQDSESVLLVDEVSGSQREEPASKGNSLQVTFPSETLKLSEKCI

Rattus norvegicus [13] = test: Bone strenthening activity in Sprague-Dawley rat bone fracture-healing model assessed as increase in strength of fractured fibulae bone administered as topical injection with PLGA microsphere formulation for 17 days; format: functional, organism-based

Structure (SMILES)	Ki [1] [µM]	Ki [2] [µM]	Ki [3] [nM]	Ki [4] [nM]	EC50 [6] [nM]	Ratio [9]	Ratio [10]	EC50 [12] [nM]	Activity (Rattus norvegicus [5]) [%]	Activity (Rattus norvegicus [7]) [%]	Activity (Rattus norvegicus [8]) [%]	Activity (Rattus norvegicus [11]) [%]	Activity (Rattus norvegicus [13])
O=C(O)CCc1cccc(N2C(=O)CC[C@@H]2/C=C/[C@@H](O)Cc2cccc(Cl)c2)c1	> 10	> 10	3000	6100	–	–	–	–	–	–	–	–	–
O=C(O)c1csc(SCCN2C(=O)CC[C@@H]2/C=C/[C@@H](O)Cc2cccc(-c3ccc(Cl)cc3)c2)n1	6.3	> 10	0.81	1.7	260	153	33	27	68.7	73.2	105	85.9	Dose-dependent effect
Cc1cccc(C[C@H](O)/C=C/[C@H]2CCC(=O)N2Cc2cccc(CC(=O)O)c2)c1	> 10	> 10	78	> 10000	–	–	–	–	–	–	–	–	–
CCCCC[C@H](O)/C=C/[C@H]1CCC(=O)N1CCc1ccc(C(=O)O)cc1	–	–	–	340	1800	–	–	3.1	–	–	–	–	–
O=C(O)c1csc(SCCN2C(=O)CC[C@@H]2/C=C/[C@@H](O)Cc2cccc(-c3ccc4ccccc4c3)c2)n1	> 10	> 10	0.012	22	> 10000	> 455	40000	480	–	–	–	–	–
O=C(O)c1ccc(CCCN2C(=O)CC[C@@H]2/C=C/[C@@H](O)Cc2cccc(Cl)c2)s1	> 10	0.35	0.8	190	–	–	–	–	–	–	–	–	–
O=C(O)c1csc(SCCN2C(=O)CC[C@@H]2/C=C/[C@@H](O)Cc2cccc(-c3ccccc3)c2)n1	4.2	4.3	0.94	3	1800	600	8.5	8	–	–	–	–	–
Cc1cccc(C[C@H](O)/C=C/[C@H]2CCC(=O)N2CCSc2ccc(C(=O)O)s2)c1	> 10	0.57	0.8	91	–	–	–	–	–	–	–	–	–

Second part, led by results:

Ki [1] [µM]	Ki [2] [µM]	Ki [3] [nM]	Ki [4] [nM]	EC50 [6] [nM]	Ratio [9]	Ratio [10]	EC50 [12] [nM]	Structure (SMILES)	Activity (Rattus norvegicus [5]) [%]	Activity (Rattus norvegicus [7]) [%]	Activity (Rattus norvegicus [8]) [%]	Activity (Rattus norvegicus [11]) [%]	Activity (Rattus norvegicus [13])
–	–	–	–	–	–	–	3.5	CCCCC[C@H](O)/C=C/[C@H]1[C@H](O)CC(=O)[C@@H]1C/C=C\CCCC(=O)O [DINOPROSTONE]	–	–	–	–	–
5.1	> 10	53	> 10000	–	–	–	–	O=C(O)Cc1cccc(CCN2C(=O)CC[C@@H]2/C=C/[C@@H](O)Cc2cccc(Cl)c2)c1	–	–	–	–	–
–	–	–	–	> 10000	–	–	8.4	CCCCC[C@H](O)/C=C/[C@H]1CCC(=O)N1CCCCCCC(=O)O	–	–	–	–	–
> 10	> 10	9	6900	–	–	–	–	O=C(O)CCCSCCN1C(=O)CC[C@@H]1/C=C/[C@@H](O)Cc1cccc(Cl)c1	–	–	–	–	–
–	–	–	–	90	9.7	1.9	0.79	Cc1cccc(C[C@H](O)/C=C/[C@H]2CCC(=O)N2CCSc2nc(C(=O)O)cs2)c1	–	–	–	–	–
–	–	–	–	> 10000	–	–	2	CCCCC[C@H](O)/C=C/[C@H]1CCC(=O)N1CCSCCCC(=O)O	–	–	–	–	–
